Test results reported in ChEMBL document CHEMBL1255406, “Production of a class II two-component lantibiotic of Streptococcus pneumoniae using the class I nisin synthetic machinery and leader sequence” (2010).
≈ marks a conversion by molar mass, not a printed value. Calls of active or inactive are those of the source. The rule behind the calls is not given here. Peptide text beside a SMILES is read from it.

Assays:
Micrococcus flavus [1] = test: Antimicrobial activity against Micrococcus flavus assessed as growth inhibition in presence of trypsin; type: functional
Method in brief: (§1)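 Broth microdilution MIC in GM17 in 96-well plates. Overnight M. flavus culture diluted 1:50 and grown to OD600 0.2, then 150 µl culture mixed with 50 µl medium containing serial peptide concentrations. Incubated overnight at a temperature suited to the strain (M. flavus grown at 30°C), with OD600 read every 30 min. MIC is the lowest concentration inhibiting growth, read when untreated cells reach half-maximal OD. At least triplicate.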

Streptococcus mitis [2] = test: Antimicrobial activity against Streptococcus mitis assessed as growth inhibition in presence of trypsin; type: functional, organism-based
Method in brief: (§2)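 Strains in GM17 at 37°C, diluted 1:50 from overnight and grown to OD600 0.2, then exposed to peptide dilutions. OD600 read every 30 min. MIC = lowest inhibiting concentration when untreated cells reach half-maximal OD. At least triplicate.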

Streptococcus pneumoniae [3] = test: Antimicrobial activity against Streptococcus pneumoniae assessed as growth inhibition in presence of trypsin; type: functional, organism-based; method in brief: as §2
Staphylococcus aureus [4] = test: Antimicrobial activity against Staphylococcus aureus assessed as growth inhibition in presence of leucine aminopeptidase; type: functional, organism-based
Method in brief: (§3)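 Leader cleaved by 30 min incubation at 37°C with leucine aminopeptidase in phosphate buffer, pH 7.4. Strains in GM17 at 37°C, diluted 1:50 from overnight and grown to OD600 0.2, then mixed with peptide dilutions. OD600 monitored every 30 min. MIC = lowest concentration inhibiting growth, read when untreated cultures reach half-maximal OD. At least triplicate.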

Streptococcus mitis [5] = test: Antimicrobial activity against Streptococcus mitis assessed as growth inhibition in presence of leucine aminopeptidase; type: functional, organism-based; method in brief: as §3
Enterococcus faecalis [6] = test: Antimicrobial activity against Enterococcus faecalis assessed as growth inhibition in presence of leucine aminopeptidase; type: functional, organism-based; method in brief: as §3
Streptococcus pneumoniae [7] = test: Antimicrobial activity against Streptococcus pneumoniae assessed as growth inhibition in presence of leucine aminopeptidase; type: functional, organism-based; method in brief: as §3
Enterococcus faecalis [8] = test: Antimicrobial activity against Enterococcus faecalis assessed as growth inhibition in presence of trypsin; type: functional, organism-based; method in brief: as §2
Micrococcus flavus [9] = test: Antimicrobial activity against Micrococcus flavus assessed as growth inhibition; type: functional; method in brief: as §1
Staphylococcus aureus [10] = test: Antimicrobial activity against Staphylococcus aureus assessed as growth inhibition in presence of trypsin; type: functional, organism-based; method in brief: as §2
Micrococcus flavus [11] = test: Antimicrobial activity against Micrococcus flavus assessed as growth inhibition in presence of leucine aminopeptidase; type: functional; method in brief: as §1

MIC (Micrococcus flavus [1]) | MIC (Micrococcus flavus [9]) | MIC (Micrococcus flavus [11]) | Structure (SMILES) | growth inhibition (GI) (Streptococcus mitis [2]) | growth inhibition (GI) (Streptococcus pneumoniae [3]) | growth inhibition (GI) (Staphylococcus aureus [4]) | growth inhibition (GI) (Streptococcus mitis [5]) | growth inhibition (GI) (Enterococcus faecalis [6]) | growth inhibition (GI) (Streptococcus pneumoniae [7]) | growth inhibition (GI) (Enterococcus faecalis [8]) | growth inhibition (GI) (Staphylococcus aureus [10])
0.004 µM | 20 µM (≈ 66.2 µg/mL) |  | C=C(NC(=O)[C@H](NC(=O)[C@@H](Cc1cnc[nH]1)NC(=O)[C@H](NC(=O)[C@@H](CO)NC(=O)[C@H]1CS[C@H](C)[C@@H]2NC(=O)[C@@H](C)NC(=O)[C@@H](NC(=O)[C@@H](CCCCN)NC(=O)[C@@H](CCSC)NC(=O)[C@@H](CC(N)=O)[C@H]3CS[C@H](C)[C@H](NC(=O)[C@@H](CCCCN)NC(=O)[C@H]4CS[C@H](C)[C@H](NC(=O)[C@H]5CSC[C@H](NC(=O)/C(=C/C)NC(=O)[C@H](N)[C@H](C)CC)C(=O)N[C@H]([C@H](C)CC)C(=O)NC(=C)C(=O)N[C@H](CC(C)C)C(=O)N5)C(=O)N5CCC[C@@H]5C(=O)NCC(=O)N4)C(=O)NCC(=O)N[C@H](C)C(=O)N[C@H](CC(C)C)C(=O)N[C@H](CCSC)C(=O)NCC(=O)N3)[C@@H](C)SC[C@@H](NC2=O)C(=O)N[C@H](Cc2cnc[nH]2)C(=O)N1)[C@H](C)CC)C(C)C)C(=O)N[C@H](CCCCN)C(=O)O [PRENISIN] |  |  |  |  |  |  |  | 
10 µM | 85 µM (≈ 271 µg/mL) | 8.5 µM | CC[C@H](C)[C@H](NC(=O)[C@H](Cc1ccccc1)NC(=O)[C@H](CO)NC(=O)[C@H](CC(C)C)NC(=O)[C@@H](NC(=O)[C@H](C)NC(=O)[C@H](CO)NC(=O)[C@H](CS)NC(=O)[C@@H](NC(=O)[C@@H](NC(=O)[C@@H](NC(=O)[C@@H](N)CO)[C@@H](C)O)[C@@H](C)CC)[C@@H](C)CC)[C@@H](C)O)C(=O)N[C@@H](C)C(=O)N[C@@H](CO)C(=O)N[C@@H](Cc1ccc(O)cc1)C(=O)N[C@@H](CC(C)C)C(=O)NCC(=O)N[C@@H](CO)C(=O)N[C@@H](C)C(=O)N[C@@H](CCC(N)=O)C(=O)N[C@H](C(=O)N[C@@H](CCCNC(=N)N)C(=O)N[C@@H](CS)C(=O)NCC(=O)N[C@@H](CCCCN)C(=O)N[C@@H](CC(=O)O)C(=O)N[C@@H](CC(N)=O)C(=O)N[C@@H](CCCCN)C(=O)N[C@@H](CCCCN)C(=O)N[C@@H](CCCCN)C(=O)O)[C@@H](C)O (H-STIICSATLSFIASYLGSAQTRCGKDNKKK-OH) | inactive | inactive | inactive | inactive | inactive | inactive | inactive | inactive

Structure (SMILES) | MIC (Micrococcus flavus [1]) | MIC (Micrococcus flavus [9]) | MIC (Micrococcus flavus [11]) | growth inhibition (GI) (Streptococcus mitis [2]) | growth inhibition (GI) (Streptococcus pneumoniae [3]) | growth inhibition (GI) (Staphylococcus aureus [4]) | growth inhibition (GI) (Streptococcus mitis [5]) | growth inhibition (GI) (Enterococcus faecalis [6]) | growth inhibition (GI) (Streptococcus pneumoniae [7]) | growth inhibition (GI) (Enterococcus faecalis [8]) | growth inhibition (GI) (Staphylococcus aureus [10])
CC[C@H](C)[C@H](NC(=O)CNC(=O)[C@H](CO)NC(=O)[C@@H](NC(=O)[C@H](C)NC(=O)[C@H](C)NC(=O)[C@H](CO)NC(=O)[C@@H](NC(=O)[C@H](CS)NC(=O)[C@@H](NC(=O)[C@H](CCCCN)NC(=O)[C@H](CO)NC(=O)[C@H](CO)NC(=O)[C@H](C)NC(=O)[C@H](C)NC(=O)[C@H](C)NC(=O)[C@H](CO)NC(=O)[C@H](CCCCN)NC(=O)[C@H](CC(C)C)NC(=O)[C@@H](NC(=O)[C@@H](NC(=O)[C@@H]1CCCN1C(=O)[C@@H](NC(=O)[C@@H]1CCCN1C(=O)[C@@H](NC(=O)[C@@H](N)Cc1c[nH]c2ccccc12)[C@@H](C)O)[C@@H](C)O)[C@@H](C)CC)[C@@H](C)CC)C(C)C)[C@@H](C)CC)C(C)C)C(=O)NCC(=O)NCC(=O)N[C@@H](CC(C)C)C(=O)N[C@H](C(=O)N[C@@H](CO)C(=O)N[C@@H](Cc1ccc(O)cc1)C(=O)N[C@@H](CC(N)=O)C(=O)N[C@@H](CC(N)=O)C(=O)N[C@@H](CC(=O)O)C(=O)N[C@@H](CS)C(=O)N[C@@H](CC(C)C)C(=O)NCC(=O)O)C(C)C (H-WTPTPIILKSAAASSKVCISAAVSGIGGLVSYNNDCLG-OH) | 0.6 µM | 80 µM (≈ 301 µg/mL) |  | inactive | inactive | inactive | inactive | inactive | inactive | inactive | inactive
